Measured values from ChEMBL document CHEMBL1147882, “In vitro efficiency of new acridyl derivatives against Plasmodium falciparum” (Bioorg Med Chem, 2007).

How the values were obtained:
Assay type in all cases: functional, organism-based
Plasmodium falciparum [1] = experiment: Antimalarial activity against chloroquine-sensitive Plasmodium falciparum 3D7 by hypoxanthine uptake
How it was run: (§1)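 Synchronous parasites diluted in A-positive human erythrocytes with RPMI 1640 + 10% human serum, 25 mM HEPES, 25 mM NaHCO₃, to 0.2 parasitemia and 1.5 hematocrit. Added to wells predosed with drug, 0.06 to 200 µM in triplicate. 1 µCi [³H]hypoxanthine per well, 42 h at 37 °C. Incorporated radioactivity counted by scintillation. IC50 from non-linear regression of log-dose/response versus drug-free controls.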

Plasmodium falciparum [2] = experiment: Antimalarial activity against chloroquine-resistant Plasmodium falciparum W2 by hypoxanthine uptake; how it was run: as §1
Plasmodium falciparum [3] = experiment: Antimalarial activity against chloroquine-resistant Plasmodium falciparum FCR3 by hypoxanthine uptake; how it was run: as §1
Plasmodium falciparum [4] = experiment: Antimalarial activity against chloroquine-resistant Plasmodium falciparum Bre1 by hypoxanthine uptake; how it was run: as §1

Structure (SMILES)	IC50 (Plasmodium falciparum [1]) [nM]	IC50 (Plasmodium falciparum [2]) [nM]	IC50 (Plasmodium falciparum [3]) [nM]	IC50 (Plasmodium falciparum [4]) [nM]
COc1ccc2nc3cc(Cl)ccc3c(NCCCCCCN)c2c1	130	180	200	170
COc1ccc2nc3cc(Cl)ccc3c(NCCCCCCNC(=O)CCCNC(=O)CN)c2c1	890	830	810	620
COc1ccc2nc3cc(Cl)ccc3c(NCCCCCCNC(=O)CCN)c2c1	910	1250	1250	1260
N=C(N)NCCCC(N)C(=O)NCC(=O)NCCCCCCNC(=O)c1c2ccccc2nc2ccccc12 (configuration not stated)	42000	43600	42500	47600
COc1ccc2nc3cc(Cl)ccc3c(NCCCCCCNC(=O)CCCNC(=O)CNC(=O)C(N)CCCNC(=N)N)c2c1 (configuration not stated)	840	820	670	500
COc1ccc2nc3cc(Cl)ccc3c(NCCCCCCNC(=O)CCNC(=O)CCNC(=O)C(N)CCCNC(=N)N)c2c1 (configuration not stated)	3320	940	860	860
N=C(N)NCCCC(N)C(=O)NCC(=O)NCCCCCCCC(=O)Nc1c2ccccc2nc2ccccc12 (configuration not stated)	27100	30500	27200	28700
COc1ccc2nc3cc(Cl)ccc3c(NCCCCCCNC(=O)CCCN)c2c1	190	570	540	180
